We go through two compounds from ChEMBL document CHEMBL2424628, “Discovery of potent and selective nonsteroidal indazolyl amide glucocorticoid receptor agonists” (Bioorg Med Chem Lett, 2013).

Broadly, the Ki is a measure of affinity in units of concentration, obtained from inhibition or displacement. A low value points to higher affinity. By EC50 is commonly meant the concentration giving half of the maximal effect.

The species named for test [1] is Homo sapiens. Briefly: Selectivity ratio of Ki for progesterone receptor (unknown origin) to Ki for glucocorticoid receptor (unknown origin).
Test [2] addresses T1, Progesterone receptor (Homo sapiens, UniProt P06401).
T1 sequence (P06401 whole entry): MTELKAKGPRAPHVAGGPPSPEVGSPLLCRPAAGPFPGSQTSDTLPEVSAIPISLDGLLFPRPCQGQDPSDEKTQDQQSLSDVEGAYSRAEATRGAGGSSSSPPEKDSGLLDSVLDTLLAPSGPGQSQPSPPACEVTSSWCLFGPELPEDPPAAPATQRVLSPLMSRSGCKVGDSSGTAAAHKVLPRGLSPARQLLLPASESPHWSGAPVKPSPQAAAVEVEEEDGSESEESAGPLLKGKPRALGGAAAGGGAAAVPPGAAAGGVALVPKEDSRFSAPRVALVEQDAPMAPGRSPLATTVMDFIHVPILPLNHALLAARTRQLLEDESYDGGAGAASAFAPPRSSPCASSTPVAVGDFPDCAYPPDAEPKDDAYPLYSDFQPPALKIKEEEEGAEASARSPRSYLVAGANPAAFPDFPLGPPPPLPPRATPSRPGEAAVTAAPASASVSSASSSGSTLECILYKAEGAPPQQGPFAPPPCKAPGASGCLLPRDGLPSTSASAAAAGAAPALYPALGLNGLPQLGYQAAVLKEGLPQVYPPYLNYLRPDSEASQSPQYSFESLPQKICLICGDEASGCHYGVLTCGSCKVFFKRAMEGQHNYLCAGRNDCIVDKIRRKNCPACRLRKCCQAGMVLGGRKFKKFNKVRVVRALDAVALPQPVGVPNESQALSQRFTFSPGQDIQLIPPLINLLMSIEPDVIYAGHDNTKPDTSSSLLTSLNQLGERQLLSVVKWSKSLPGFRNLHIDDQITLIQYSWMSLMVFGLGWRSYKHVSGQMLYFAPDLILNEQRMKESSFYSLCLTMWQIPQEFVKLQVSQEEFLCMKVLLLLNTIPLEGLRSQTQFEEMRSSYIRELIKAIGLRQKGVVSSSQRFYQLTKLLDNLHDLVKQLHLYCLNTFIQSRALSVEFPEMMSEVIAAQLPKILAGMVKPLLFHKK
Briefly: Binding affinity to progesterone receptor (unknown origin) by fluorescence polarization assay. The gist of the method: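 Fluorescence polarization competition between test compound and a fluorescently labeled ligand for full-length receptor or its ligand binding domain. IC50 from a four-parameter logistic fit of the polarization signal, converted to Ki with Cheng–Prusoff […]. Means of duplicate experiments.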
On the technique in general: Polarisation of emitted light reports the rotation of a fluorescent probe.

Test [3] concerns the target T2, Glucocorticoid receptor (Homo sapiens, UniProt P04150).
T2 sequence (P04150 whole entry): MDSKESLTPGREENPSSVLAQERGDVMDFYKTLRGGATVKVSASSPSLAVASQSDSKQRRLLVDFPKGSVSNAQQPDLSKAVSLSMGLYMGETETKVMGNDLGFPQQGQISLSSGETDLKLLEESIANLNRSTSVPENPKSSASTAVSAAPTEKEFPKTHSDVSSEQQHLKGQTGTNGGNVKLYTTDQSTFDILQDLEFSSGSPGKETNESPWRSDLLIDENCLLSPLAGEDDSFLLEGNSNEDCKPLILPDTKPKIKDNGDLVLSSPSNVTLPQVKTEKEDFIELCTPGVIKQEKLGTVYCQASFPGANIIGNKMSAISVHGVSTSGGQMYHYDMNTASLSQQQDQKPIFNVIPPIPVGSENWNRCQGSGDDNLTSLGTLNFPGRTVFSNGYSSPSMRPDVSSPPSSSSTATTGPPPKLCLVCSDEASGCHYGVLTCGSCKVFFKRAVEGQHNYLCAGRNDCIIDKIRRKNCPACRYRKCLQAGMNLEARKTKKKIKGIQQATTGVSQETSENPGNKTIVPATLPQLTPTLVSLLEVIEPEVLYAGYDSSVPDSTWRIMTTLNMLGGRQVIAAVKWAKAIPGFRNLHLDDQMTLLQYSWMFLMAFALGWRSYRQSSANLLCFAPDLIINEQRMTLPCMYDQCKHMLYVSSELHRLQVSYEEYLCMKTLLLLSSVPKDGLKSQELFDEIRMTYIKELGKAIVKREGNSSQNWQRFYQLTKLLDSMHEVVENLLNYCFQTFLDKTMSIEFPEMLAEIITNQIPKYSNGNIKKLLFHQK
Briefly: Agonist activity at glucocorticoid receptor in human A549 cells assessed as inhibition of PMA-induced AP-1 activation by luciferase reporter gene assay. It is filed as cell-based. A general note: A reporter such as luciferase makes a cellular process visible.

For test [4], the species on record is Homo sapiens. Briefly: Selectivity ratio of Ki for androgen receptor (unknown origin) to Ki for glucocorticoid receptor (unknown origin).
Test [5] has as its target T3, Mineralocorticoid receptor (Homo sapiens, UniProt P08235).
T3 sequence (P08235 whole entry): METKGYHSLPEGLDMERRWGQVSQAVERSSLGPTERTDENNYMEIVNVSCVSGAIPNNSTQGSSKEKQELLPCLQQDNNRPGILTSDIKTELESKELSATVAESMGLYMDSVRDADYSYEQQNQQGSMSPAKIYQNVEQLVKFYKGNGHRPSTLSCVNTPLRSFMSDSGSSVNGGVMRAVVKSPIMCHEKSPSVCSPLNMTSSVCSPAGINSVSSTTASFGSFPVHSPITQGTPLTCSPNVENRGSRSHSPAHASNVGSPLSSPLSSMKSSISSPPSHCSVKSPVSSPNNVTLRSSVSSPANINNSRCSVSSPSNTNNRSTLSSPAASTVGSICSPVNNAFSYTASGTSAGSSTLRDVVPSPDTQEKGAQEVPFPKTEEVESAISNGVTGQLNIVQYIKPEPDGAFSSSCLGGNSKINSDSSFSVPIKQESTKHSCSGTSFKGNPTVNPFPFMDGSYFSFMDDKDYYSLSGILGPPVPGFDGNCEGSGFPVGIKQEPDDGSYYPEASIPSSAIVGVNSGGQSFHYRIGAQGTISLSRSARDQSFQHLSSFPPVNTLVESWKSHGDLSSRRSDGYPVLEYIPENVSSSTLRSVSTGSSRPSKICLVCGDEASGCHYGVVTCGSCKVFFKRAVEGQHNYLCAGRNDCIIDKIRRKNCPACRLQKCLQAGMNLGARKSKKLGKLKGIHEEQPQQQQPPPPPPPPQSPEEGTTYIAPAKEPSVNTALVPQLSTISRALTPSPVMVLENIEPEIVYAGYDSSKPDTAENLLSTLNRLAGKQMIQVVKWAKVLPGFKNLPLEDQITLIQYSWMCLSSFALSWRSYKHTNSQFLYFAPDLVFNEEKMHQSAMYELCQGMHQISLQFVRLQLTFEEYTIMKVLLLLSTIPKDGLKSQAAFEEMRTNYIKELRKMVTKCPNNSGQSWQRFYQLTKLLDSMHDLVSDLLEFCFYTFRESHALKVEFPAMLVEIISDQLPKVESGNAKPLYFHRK
Nature of the test: Agonist activity at mineralocorticoid receptor in human A549 cells. It is filed as cell-based. The gist of the method:
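Cellular agonist assay in an A549 line with aldosterone as positive control. EC50 taken relative to % maximal efficacy. Means of duplicate experiments.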

For the compound `CC(C)(C(=O)Nc1nncs1)[C@@H](c1ccccc1)c1ccc2c(cnn2-c2ccc(F)cc2)c1`, the Ratio Ki in test [1] is 10; in test [4], > 1000. In test [2], this compound displayed an inhibition constant Ki of 0.107 µM. In addition, the EC50 in test [3] is 0.0024 µM; in test [5] it was > 5 µM.

With `CC(C)(C(=O)Nc1nncs1)[C@H](c1ccccc1)c1ccc2c(cnn2-c2ccc(F)cc2)c1`, the Ratio Ki in test [1] was 10; in test [4], > 1000. This compound also returned a Ki in test [2] of 0.056 µM. In addition, the EC50 in test [3] is 0.092 µM; in test [5], > 5 µM.
